From PubChem BioAssay
This is a sample that favours compounds with a hit; in the whole collection about 2.3% have one here.
HNF4A DNA FP: change in binding of human HNF4 alpha to DNA; activity change, % at 10 µM; P41235; HNF4a-FITC DNA binding, fluorescence polarization, 1 h; AID 1224865; 360,000 tested, 0.3% active; in the data active = activity change above about 30%, passing the limit was not always enough
Myeloid diff 2: promotes myeloid progenitor differentiation; ER-HoxA9 myeloid progenitors, lysozyme-GFP differentiation, flow cytometry; 360,000 tested, 1% active; calls only at 10 µM;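 active = normalized GFP-positive differentiation at or above the plate's own cutoff, the solvent-only control mean plus 3 SD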;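 note: cells exposed to compound for four days before flow analysis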
Rpn11 inh: inhibitors of human proteasome Rpn11; O00487; human 26S proteasome, Ub4-pepOG fluorescence polarization; 20S core pre-blocked with epoxomicin; inhibition, % at 20 µM; 360,000 tested, 0.59% active; AID 588493;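 active = inhibition at 20 µM, scaled to each plate's controls, above about 33%, limit read from the data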
Target sequence (O00487 whole entry, looked up): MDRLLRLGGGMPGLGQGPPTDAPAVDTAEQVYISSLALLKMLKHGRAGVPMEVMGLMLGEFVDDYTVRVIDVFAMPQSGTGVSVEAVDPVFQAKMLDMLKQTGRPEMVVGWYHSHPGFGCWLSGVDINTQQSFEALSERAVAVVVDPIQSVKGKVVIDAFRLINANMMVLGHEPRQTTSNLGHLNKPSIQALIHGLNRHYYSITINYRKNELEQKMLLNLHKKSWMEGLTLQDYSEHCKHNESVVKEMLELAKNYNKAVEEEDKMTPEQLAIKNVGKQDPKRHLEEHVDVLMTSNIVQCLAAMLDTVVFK
TPT1 inh: inhibitors of Candida albicans tRNA 2'-phosphotransferase TPT1 | recombinant caTPT1, FP RNA substrate dephosphorylation | inhibition, % at 5 µM | 300,000 tested, 0.81% active;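 active = inhibition above the mean of all tested compounds plus 3 SD, set per screening campaign, cut at about 24% in these data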;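 note: plate controls were DMSO alone for no effect and ferristatin control at 100 nM for full effect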
CSN inh: CSN deneddylation inhibition. Purified CSN, SCF-Nedd8-OG deneddylation, fluorescence polarization. Q92905. 360,000 tested, 0.38% active. AID 651999. inhibition, % at 12.5 µM;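 active = pattern-corrected inhibition above about 35%, with an unprinted fluorescence ratio check between 0.5 and 1.5, limit read from the data, passing the limit was not always enough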;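 note: 0% = enzyme with substrate and 100% = substrate without enzyme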
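assay system = purified human Csn5 enzyme expressed in HEK293T cells | amount = 0.24 nM enzyme | buffer or medium = Tris/NaCl/DTT buffer, pH 7.5 | reagent = 10 nM SCFSkp2-Nedd8OG | compound = one concentration, 12.5 µM, 0.25% DMSO | times = 90 min reaction at room temperature | signal = FP | read-out basis = % inhibition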
TPT1 inh confirm: TPT1 (C. albicans) inhibition, confirmation | shares compounds with TPT1 inh | inhibition, % at 5 µM | recombinant caTPT1, fluorescence polarization, RNase T1 coupled | AID 2149 | 2,400 tested, 74% active;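 active = inhibition above the primary screen limit, the mean inhibition of all tested compounds plus 3 SD, cut at about 25% in these data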
RNase T1 counter: blocks Aspergillus oryzae RNase T1, a TPT1 counter-screen | inhibition, % at 5 µM | shares compounds with TPT1 inh | RNase T1 cleavage, fluorescence polarization, 1536-well | 2,400 tested, 83% active;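 active = inhibition above the solvent-only control well mean plus 3 SD, limit set per screening run, cut at about 23% in these data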;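 note: plate controls were DMSO wells with enzyme for no effect and wells without RNase T1 for full effect; inhibitors block cleavage so intact labeled substrate keeps polarization high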
Target sequence (P00651 whole entry, looked up): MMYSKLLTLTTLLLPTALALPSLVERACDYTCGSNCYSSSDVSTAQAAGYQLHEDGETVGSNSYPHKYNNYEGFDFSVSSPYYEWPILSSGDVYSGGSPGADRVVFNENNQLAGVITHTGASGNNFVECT
Rpn11 inh conf: confirmation of human proteasome Rpn11 inhibitors; shares compounds with Rpn11 inh; inhibition, % at 20 µM; purified human 26S proteasome, Ub4-pepOG fluorescence polarization; proteasome pretreated with epoxomicin; 1,900 tested, 29% active
MMP-2 counter-1: MMP-2 (human) inhibition counter-screen; AID 602330; recombinant MMP-2, FRET peptide cleavage fluorescence; inhibition, % at 20 µM; shares compounds with Rpn11 inh; 1,900 tested, 4% active;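 note: human MMP-2 activated beforehand with APMA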
Thrombin FP: counter-screen for RPN11 inhibitors: inhibition of bovine thrombin. 1,900 tested, 13% active. bovine thrombin cleavage of Ub4-pepOG, fluorescence polarization. AID 602333. inhibition, % at 20 µM. shares compounds with Rpn11 inh;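 active = mean inhibition at least 40% at 20 µM, or signal 3 deviations below plate average, so some actives read negative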;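 note: plate controls were thrombin with DMSO for no effect and buffer wells lacking thrombin for full effect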
CSN deneddyl val: validation of inhibitors of human CSN-mediated cullin deneddylation | shares compounds with CSN inh | Csn5 deneddylation of SCF-Nedd8OG, fluorescence polarization, 90 min | inhibition, % at 16.6 µM | 540 tested, 62% active | AID 720654; in the data active = inhibition above about 50%;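 note: 0% = DMSO with enzyme and 100% = no enzyme wells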
MMP-2 counter-2: blocks human MMP-2 in a CSN deneddylation counter-screen | inhibition, % at 16.6 µM | recombinant MMP-2, FRET substrate fluorescence, 60 min | shares compounds with CSN inh | 540 tested, 33% active;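 active = corrected plate-normalized z-score of 5 or more, or -5 or less, or inhibition of 15% or more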;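 note: plate controls were DMSO wells with enzyme for no effect and buffer wells lacking MMP-2 for full effect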
Thrombin counter: counter-screen for CSN deneddylation inhibitors: bovine thrombin inhibition. shares compounds with CSN inh. bovine thrombin cleavage of Ub4-pepOG, fluorescence polarization. inhibition, % at 16.6 µM. 540 tested, 49% active. AID 720656;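 active = inhibition at or above a set limit, with a fluorescence interference ratio between 0.5 and a set maximum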
Starred values were filed as active, the others as inactive; i = inactive; ? = inconclusive; nt = not tested or not shown; + = active, no number. Cut-off read from the data, not from the text of the source, unless noted: active = inhibition above about 40%; inactive = the rest.

SMILES	HNF4A DNA FP	Myeloid diff 2	Rpn11 inh	TPT1 inh	CSN inh	TPT1 inh confirm	RNase T1 counter	CSN deneddyl val	MMP-2 counter-2	Thrombin counter	others
C=C1C(=O)OC2CC(C)C3C=CC(=O)C3(C)C(O)C12 (configuration not stated)	0	?	-3	nt	7	nt	nt	nt	nt	nt
Cc1cc(C=C2C(=O)N(C)C(=S)N(C)C2=O)c(C)n1C1CCCCC1	20	i	50*	24*	49*	28*	39*	113*	1	3	Rpn11 inh conf=-2;MMP-2 counter-1=-27;Thrombin FP=14
Cc1ccsc1/C=C1\C(=O)NC(=S)N(C)C1=O	-2	i	1	-2	1	nt	nt	nt	nt	nt
O=C(O)Cn1cc(C=C2C(=O)NC(=O)NC2=O)c2ccccc21	1	i	-2	5	7	nt	nt	nt	nt	nt
CCN(CC)c1ccc(N=Cc2c(O)n(Cc3ccco3)c(=O)[nH]c2=O)cc1	102	i	nt	45*	62*	64*	69*	nt	-14	25*
COC12c3ccccc3-c3ccccc3C1C(C(=O)O)C2C(=O)O (configuration not stated)	5	i	12	nt	1	nt	nt	nt	nt	nt
Fc1ccc(N2Cc3ccccc3-n3nncc3C2)cc1	-1	i	-1	nt	5	nt	nt	nt	nt	nt
CN1/C(=C\C=Nc2ccccc2)C(C)(C)c2ccccc21	11	i	19	-4	7	nt	nt	nt	nt	nt
O=C1NC(=O)N(Cc2ccccc2)C(=O)/C1=C\C=C\c1ccco1	18	i	50*	60*	81*	46*	63*	61*	2	27*	Rpn11 inh conf=29;MMP-2 counter-1=11;Thrombin FP=21
Cc1ccc(/C=C2\C(=O)NC(=S)N(c3cccc(F)c3)C2=O)o1	21	i	nt	41*	45*	46*	57*	65*	35*	54*
O=C1NC(=O)N(Cc2ccco2)C(=O)/C1=C/C=C/c1ccco1	-31	i	141*	35*	46*	39*	54*	48	26*	20*
Cc1ccc(N2C(=O)NC(=O)/C(=C\C=C\c3ccco3)C2=O)cc1C	1	+	32	38*	69*	51*	70*	68*	6	12
Cc1cccc(N2C(=O)NC(=O)/C(=C\C=C\c3ccco3)C2=O)c1	5	i	31	25*	50*	30*	48*	84*	8	9
N#Cc1c(/N=C/c2c(O)n(Cc3ccco3)c(=O)[nH]c2=O)sc2c1CCCC2	-3	i	22	44*	43*	8	14	73*	10	-2
CC1=C(C)CC2(C(=O)NC(=S)NC2=O)C(C)C1 (configuration not stated)	-3	i	1	nt	2	nt	nt	nt	nt	nt
OCC1(CO)COC(c2cccnc2)N1 (configuration not stated)	-1	i	3	-1	4	nt	nt	nt	nt	nt
CC12C(C(=O)O)C1(c1ccccc1)C2C(=O)O (configuration not stated)	2	i	5	nt	-2	nt	nt	nt	nt	nt
